Activity calls are given as the source filed them.
Tests used:
RXF 393 = assay: Cytotoxicity against human RXF393 cells by sulforhodamine B assay; format: functional
Summary of the method: (§1)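 NCI Developmental Therapeutics Program 60-cell-line human tumor panel screen, run at NCI. A single-concentration pre-screen was followed by a five-concentration dose-response in 10-fold steps. GI50 is the concentration that reduces growth of treated cells to half that of untreated control cells. TGI is the concentration that completely halts growth.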

COLO 205 [1] = assay: Antitumor activity against human COLO205 cells xenografted in mouse assessed as tumor cell killing at 4.7 mg/kg, ip qd for 4 days by MTT assay; format: functional, organism-based; set-up: dose 4.7 mg/kg
Summary of the method: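 Hollow-fiber assay in mice. Tumor lines were grown in RPMI-1640 with 10% FBS and 2 mM glutamine. Cells at 2 × 10^6 cells/ml were loaded into 1 mm PVDF fibers (500,000 Da cutoff), heat-sealed at 2 cm and held 24–48 h at 37 °C, 5% CO2 before implantation. Compound was given IP. Fibers were collected the day after the fourth treatment for MTT (OD 540 nm, group means). A ≥50% cut in percent net growth versus vehicle counted as positive.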

OVCAR-3 [2] = assay: Cytotoxicity against human OVCAR3 cells by sulforhodamine B assay; format: functional; summary of the method: as §1
T47D [3] = assay: Cytotoxicity against human T47D cells assessed as cell growth at 8 uM by sulforhodamine B assay relative to control; format: functional; settings: read-out: Activity
KM12 = assay: Cytotoxicity against human KM12 cells assessed as cell growth at 8 uM by sulforhodamine B assay relative to control; format: functional; settings: read-out: Activity
OVCAR-3 [4] = assay: Cytotoxicity against human OVCAR3 cells assessed as cell growth at 800 nM by sulforhodamine B assay relative to control; format: functional; settings: read-out: Activity
IGROV-1 = assay: Cytotoxicity against human IGROV1 cells assessed as cell growth at 800 nM by sulforhodamine B assay relative to control; format: functional; settings: read-out: Activity
COLO 205 [5] = assay: Cytotoxicity against human COLO205 cells assessed as cell growth at 80 nM by sulforhodamine B assay relative to control; format: functional; settings: read-out: Activity
Summary of the method: (§2)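 Run at NCI in the DTP 60-cell-line human tumor panel by standard procedure. Compounds were first screened at a single concentration, then tested at five tenfold-spaced concentrations. GI50 is the concentration reducing treated-cell growth to half that of untreated controls; TGI is the concentration completely halting growth.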

OVCAR-5 = assay: Cytotoxicity against human OVCAR5 cells assessed as cell growth at 8 nM by sulforhodamine B assay relative to control; format: functional; settings: read-out: Activity
UACC-62 = assay: Cytotoxicity against human UACC62 cells assessed as cell growth at 8 nM by sulforhodamine B assay relative to control; format: functional; settings: read-out: Activity
TK-10 = assay: Cytotoxicity against human TK10 cells assessed as cell growth at 800 nM by sulforhodamine B assay relative to control; format: functional; settings: read-out: Activity
UO-31 = assay: Cytotoxicity against human UO31 cells assessed as cell growth at 8 nM by sulforhodamine B assay relative to control; format: functional; settings: read-out: Activity
SF-539 = assay: Cytotoxicity against human SF539 cells assessed as cell growth at 8 uM by sulforhodamine B assay relative to control; format: functional; settings: read-out: Activity
NCI-H460 [6] = assay: Cytotoxicity against human NCI-H460 cells by sulforhodamine B assay; format: functional; summary of the method: as §1
NCI-H460 [7] = assay: Cytotoxicity against human NCI-H460 cells assessed as cell growth at 8 uM by sulforhodamine B assay relative to control; format: functional; settings: read-out: Activity
DU-145 [8] = assay: Cytotoxicity against human DU145 cells assessed as cell growth at 8 uM by sulforhodamine B assay relative to control; format: functional; settings: read-out: Activity; summary of the method: as §2
Staphylococcus aureus = assay: Antimicrobial activity against methicillin-resistant Staphylococcus aureus ATCC 43300 by CLSI method; format: functional, organism-based
HOP-92 = assay: Cytotoxicity against human HOP92 cells assessed as cell growth at 80 uM by sulforhodamine B assay relative to control; format: functional; settings: read-out: Activity
NCI-H23 = assay: Cytotoxicity against human NCI-H23 cells assessed as cell growth at 80 nM by sulforhodamine B assay relative to control; format: functional; settings: read-out: Activity
Hs-578T [9] = assay: Cytotoxicity against human Hs578T cells assessed as cell growth at 80 nM by sulforhodamine B assay relative to control; format: functional; settings: read-out: Activity
NCI-H460 [10] = assay: Cytotoxicity against human NCI-H460 cells assessed as cell growth at 80 uM by sulforhodamine B assay relative to control; format: functional; settings: read-out: Activity
NCI/ADR-RES = assay: Cytotoxicity against human NCI/ADR-RES cells assessed as cell growth at 80 nM by sulforhodamine B assay relative to control; format: functional; settings: read-out: Activity
M14 [11] = assay: Cytotoxicity against human M14 cells assessed as cell growth at 8 uM by sulforhodamine B assay relative to control; format: functional; settings: read-out: Activity
OVCAR-4 [12] = assay: Cytotoxicity against human OVCAR4 cells assessed as cell growth at 80 nM by sulforhodamine B assay relative to control; format: functional; settings: read-out: Activity
UACC-257 = assay: Cytotoxicity against human UACC257 cells by sulforhodamine B assay; format: functional; summary of the method: as §1
HCT-116 = assay: Cytotoxicity against human HCT116 cells assessed as cell growth at 8 nM by sulforhodamine B assay relative to control; format: functional; settings: read-out: Activity
OVCAR-8 = assay: Cytotoxicity against human OVCAR8 cells assessed as cell growth at 8 uM by sulforhodamine B assay relative to control; format: functional; settings: read-out: Activity
OVCAR-4 [13] = assay: Cytotoxicity against human OVCAR4 cells assessed as cell growth at 8 uM by sulforhodamine B assay relative to control; format: functional; settings: read-out: Activity
SF-268 = assay: Cytotoxicity against human SF268 cells by sulforhodamine B assay; format: functional
SNB-75 = assay: Cytotoxicity against human SNB75 cells assessed as cell growth at 8 uM by sulforhodamine B assay relative to control; format: functional; settings: read-out: Activity
HL-60(TB) = assay: Cytotoxicity against human HL-60(TB) cells assessed as cell growth at 80 uM by sulforhodamine B assay relative to control; format: functional; settings: read-out: Activity
Hs-578T [14] = assay: Cytotoxicity against human Hs578T cells assessed as cell growth at 800 nM by sulforhodamine B assay relative to control; format: functional; settings: read-out: Activity
SK-MEL-5 = assay: Cytotoxicity against human SK-MEL-5 cells assessed as cell growth at 8 uM by sulforhodamine B assay relative to control; format: functional; settings: read-out: Activity
DU-145 [15] = assay: Cytotoxicity against human DU145 cells assessed as cell growth at 800 nM by sulforhodamine B assay relative to control; format: functional; settings: read-out: Activity
Malme-3M = assay: Cytotoxicity against human MALME-3M cells assessed as cell growth at 80 nM by sulforhodamine B assay relative to control; format: functional; settings: read-out: Activity
LOX IMVI = assay: Cytotoxicity against human LOXIMVI cells assessed as cell growth at 8 nM by sulforhodamine B assay relative to control; format: functional; settings: read-out: Activity
T47D [16] = assay: Cytotoxicity against human T47D cells assessed as cell growth at 800 nM by sulforhodamine B assay relative to control; format: functional; settings: read-out: Activity
SNB-19 = assay: Cytotoxicity against human SNB19 cells assessed as cell growth at 80 nM by sulforhodamine B assay relative to control; format: functional; settings: read-out: Activity
M14 [17] = assay: Cytotoxicity against human M14 cells assessed as cell growth at 80 uM by sulforhodamine B assay relative to control; format: functional; settings: read-out: Activity
M14 [18] = assay: Cytotoxicity against human M14 cells by sulforhodamine B assay; format: functional; summary of the method: as §1

**Q.** For `C/C=C1\NC(=O)[C@H](Cc2ccccc2)NC(=O)[C@@H](C(C)C)NC(=O)[C@@H]([C@@H](C)CC)NC(=O)[C@H](NC(=O)[C@H](NC(=O)[C@H](CCCNCc2ccc(N3CCOCC3)cc2)NC(=O)[C@H]2CCCN2C(=O)[C@H](NC(=O)[C@@H](NC(=O)[C@@H](NC(=O)[C@H](NC(=O)CCCC(C)C)C(C)C)[C@@H](C)O)C(C)C)C(C)C)[C@@H](C)CC)[C@@H](C)OC(=O)[C@H](C(C)C)NC1=O`, which GI50 (RXF 393) is on record?
**A.** 1.58 µM

**Q.** What about the LC50 (RXF 393) of the same molecule?
**A.** > 75.9 µM

**Q.** What about the TGI (RXF 393; read-out: pTGI (converted)) of the same molecule?
**A.** 3.55 µM

**Q.** What about the Activity (COLO 205 [1]) of the same molecule?
**A.** inactive

**Q.** What about the GI50 (OVCAR-3 [2]) of the same molecule?
**A.** 0.617 µM

**Q.** What about the TGI (OVCAR-3 [2]; read-out: pTGI (converted)) of the same molecule?
**A.** 1.86 µM

**Q.** What about the growth at 8 µM (T47D [3]) of the same molecule?
**A.** -63%

**Q.** And the growth at 8 µM (KM12)?
**A.** -48%

**Q.** What about the growth at 0.8 µM (OVCAR-3 [4]) of the same molecule?
**A.** 46%

**Q.** And the growth at 0.8 µM (IGROV-1)?
**A.** 55%

**Q.** What about the growth at 0.08 µM (COLO 205 [5]) of the same molecule?
**A.** 95%

**Q.** What about the growth at 0.008 µM (OVCAR-5) of the same molecule?
**A.** 97%

**Q.** What about the growth at 0.008 µM (UACC-62) of the same molecule?
**A.** 102%

**Q.** And the growth at 0.8 µM (TK-10)?
**A.** 104%

**Q.** What about the growth at 0.008 µM (UO-31) of the same molecule?
**A.** 101%

**Q.** What about the growth at 8 µM (SF-539) of the same molecule?
**A.** -89%

**Q.** What about the GI50 (NCI-H460 [6]) of the same molecule?
**A.** 2 µM

**Q.** And the CC50 (NCI-H460 [6]; read-out: pLC50 (the source's name) (converted))?
**A.** > 75.9 µM

**Q.** And the growth at 8 µM (NCI-H460 [7])?
**A.** -24%

**Q.** What about the growth at 8 µM (DU-145 [8]) of the same molecule?
**A.** -96%

**Q.** And the Activity (Staphylococcus aureus)?
**A.** inactive

**Q.** What about the growth at 80 µM (HOP-92) of the same molecule?
**A.** -62%

**Q.** What about the growth at 0.08 µM (NCI-H23) of the same molecule?
**A.** 99%

**Q.** And the growth at 0.08 µM (Hs-578T [9])?
**A.** 101%

**Q.** What about the growth at 80 µM (NCI-H460 [10]) of the same molecule?
**A.** 2%

**Q.** And the growth at 0.08 µM (NCI/ADR-RES)?
**A.** 82%

**Q.** And the growth at 8 µM (M14 [11])?
**A.** -89%

**Q.** And the growth at 0.08 µM (OVCAR-4 [12])?
**A.** 102%

**Q.** What about the GI50 (UACC-257; read-out: GI50) of the same molecule?
**A.** 1.34 µM

**Q.** And the TGI (UACC-257; read-out: TGI)?
**A.** 2.65 µM

**Q.** What about the GI50 (UACC-257; read-out: pGI50 (converted)) of the same molecule?
**A.** 1.35 µM

**Q.** And the TGI (UACC-257; read-out: pTGI (converted))?
**A.** 2.63 µM

**Q.** What about the growth at 0.008 µM (HCT-116) of the same molecule?
**A.** 102%

**Q.** And the growth at 8 µM (OVCAR-8)?
**A.** -34%

**Q.** What about the growth at 8 µM (OVCAR-4 [13]) of the same molecule?
**A.** -59%

**Q.** And the GI50 (SF-268)?
**A.** 1.45 µM

**Q.** And the growth at 8 µM (SNB-75)?
**A.** -80%

**Q.** And the growth at 80 µM (HL-60(TB))?
**A.** -24%

**Q.** And the growth at 0.8 µM (Hs-578T [14])?
**A.** 36%

**Q.** What about the growth at 8 µM (SK-MEL-5) of the same molecule?
**A.** -100%

**Q.** And the growth at 0.8 µM (DU-145 [15])?
**A.** -77%

**Q.** And the growth at 0.08 µM (Malme-3M)?
**A.** 112%

**Q.** What about the growth at 0.008 µM (LOX IMVI) of the same molecule?
**A.** 95%

**Q.** What about the growth at 0.8 µM (T47D [16]) of the same molecule?
**A.** -23%

**Q.** And the growth at 0.08 µM (SNB-19)?
**A.** 102%

**Q.** What about the growth at 80 µM (M14 [17]) of the same molecule?
**A.** -69%

**Q.** What about the GI50 (M14 [18]) of the same molecule?
**A.** 1.41 µM

**Q.** What about the LC50 (M14 [18]) of the same molecule?
**A.** 4.68 µM

**Q.** What about the TGI (M14 [18]; read-out: pTGI (converted)) of the same molecule?
**A.** 2.57 µM
